Measurements from ChEMBL document CHEMBL1255409, “In vitro activity of ceftaroline against 623 diverse strains of anaerobic bacteria” (2010).
Converted amounts (≈) assume the structure as drawn.

Legend:
Assay type in all cases: functional
Anaerococcus octavius = assay: Antimicrobial activity against Anaerococcus octavius under anaerobic conditions after 44 hrs by CLSI-M11-47 protocol based agar dilution method
In short: (§1)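 Reference agar dilution per CLSI M11-A7 with plates made on test day. Clinical isolates were stored at −70°C in 20% skim milk, subcultured twice, and 48-h cell paste was suspended in brucella broth to 0.5 McFarland. About 10^5 CFU/spot was applied with a Steers replicator. Plates were incubated 44 h at 37°C anaerobically. MIC was the lowest concentration giving complete inhibition or marked growth reduction versus the drug-free control.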

Fusobacterium mortiferum = assay: Antimicrobial activity against Fusobacterium mortiferum under anaerobic conditions after 44 hrs by CLSI-M11-47 protocol based agar dilution method; in short: as §1
Prevotella oris = assay: Antimicrobial activity against Prevotella oris under anaerobic conditions after 44 hrs by CLSI-M11-47 protocol based agar dilution method; details: Segatella oris
In short: (§2)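 Clinical isolates were stored at −70°C in 20% skim milk and identified phenotypically or by partial 16S rRNA sequencing. Each strain was subcultured twice from frozen stock. Cell paste from 48-h cultures was suspended in brucella broth to a 0.5 McFarland standard. About 10^5 CFU per spot were applied by Steers replicator to agar dilution plates prepared on the day of testing. Plates were incubated 44 h at 37°C in an anaerobic chamber. MIC was taken as the lowest concentration giving complete inhibition or marked reduction of growth versus the drug-free control.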

Bacteroides fragilis = assay: Antimicrobial activity against Bacteroides fragilis spp. under anaerobic conditions after 44 hrs by CLSI-M11-47 protocol based agar dilution method; in short: as §1
Parabacteroides merdae = assay: Antimicrobial activity against Bacteroides merdae under anaerobic conditions after 44 hrs by CLSI-M11-47 protocol based agar dilution method; in short: as §1
Eggerthella lenta = assay: Antimicrobial activity against Eggerthella lenta under anaerobic conditions after 44 hrs by CLSI-M11-47 protocol based agar dilution method; in short: as §1
Cutibacterium acnes = assay: Antimicrobial activity against Propionibacterium acnes under anaerobic conditions after 44 hrs by CLSI-M11-47 protocol based agar dilution method; in short: as §2
[1] = test system: Peptostreptococcus stomatis; assay: Antimicrobial activity against Peptostreptococcus stomatis under anaerobic conditions after 44 hrs by CLSI-M11-47 protocol based agar dilution method; in short: as §2
Propionibacterium avidum = assay: Antimicrobial activity against Propionibacterium avidum under anaerobic conditions after 44 hrs by CLSI-M11-47 protocol based agar dilution method; details: Cutibacterium avidum; in short: as §2
Clostridium subterminale = assay: Antimicrobial activity against Clostridium subterminale under anaerobic conditions after 44 hrs by CLSI-M11-47 protocol based agar dilution method; in short: as §1
[2] = test system: Peptostreptococcus anaerobius; assay: Antimicrobial activity against Peptostreptococcus anaerobius under anaerobic conditions after 44 hrs by CLSI-M11-47 protocol based agar dilution method; in short: as §2
Lacrimispora sphenoides = assay: Antimicrobial activity against Clostridium sphenoides under anaerobic conditions after 44 hrs by CLSI-M11-47 protocol based agar dilution method; in short: as §1
Eubacterium limosum = assay: Antimicrobial activity against Eubacterium limosum under anaerobic conditions after 44 hrs by CLSI-M11-47 protocol based agar dilution method; in short: as §1
Phocaeicola vulgatus = assay: Antimicrobial activity against Bacteroides vulgatus under anaerobic conditions after 44 hrs by CLSI-M11-47 protocol based agar dilution method; in short: as §1
Clostridium butyricum = assay: Antimicrobial activity against Clostridium butyricum under anaerobic conditions after 44 hrs by CLSI-M11-47 protocol based agar dilution method
Veillonella = assay: Antimicrobial activity against Veillonella spp. under anaerobic conditions after 44 hrs by CLSI-M11-47 protocol based agar dilution method; in short: as §2
Lacticaseibacillus casei = assay: Antimicrobial activity against Lactobacillus casei under anaerobic conditions after 44 hrs by CLSI-M11-47 protocol based agar dilution method; in short: as §2
Fusobacterium varium = assay: Antimicrobial activity against Fusobacterium varium under anaerobic conditions after 44 hrs by CLSI-M11-47 protocol based agar dilution method; in short: as §2
[3] = test system: Enterocloster clostridioformis; assay: Antimicrobial activity against Clostridium clostridioforme under anaerobic conditions after 44 hrs by CLSI-M11-47 protocol based agar dilution method; in short: as §1
Clostridium glycolicum = assay: Antimicrobial activity against Clostridium glycolicum under anaerobic conditions after 44 hrs by CLSI-M11-47 protocol based agar dilution method; details: Terrisporobacter glycolicus; in short: as §1
[4] = test system: Clostridium celerecrescens; assay: Antimicrobial activity against Clostridium celerecrescens under anaerobic conditions after 44 hrs by CLSI-M11-47 protocol based agar dilution method; details: Lacrimispora celerecrescens; in short: as §1
Bacteroides ovatus = assay: Antimicrobial activity against Bacteroides ovatus under anaerobic conditions after 44 hrs by CLSI-M11-47 protocol based agar dilution method; in short: as §1
Clostridioides difficile = assay: Antimicrobial activity against Clostridium difficile under anaerobic conditions after 44 hrs by CLSI-M11-47 protocol based agar dilution method; in short: as §1
Prevotella buccae = assay: Antimicrobial activity against Prevotella buccae under anaerobic conditions after 44 hrs by CLSI-M11-47 protocol based agar dilution method; details: Segatella buccae; in short: as §2
Eubacterium contortum = assay: Antimicrobial activity against Eubacterium contortum under anaerobic conditions after 44 hrs by CLSI-M11-47 protocol based agar dilution method; details: Faecalicatena contorta; in short: as §1
Peptoniphilus harei = assay: Antimicrobial activity against Peptoniphilus harei under anaerobic conditions after 44 hrs by CLSI-M11-47 protocol based agar dilution method; in short: as §2
[5] = test system: Paeniclostridium sordellii; assay: Antimicrobial activity against Clostridium sordellii under anaerobic conditions after 44 hrs by CLSI-M11-47 protocol based agar dilution method; details: Paraclostridium sordellii; in short: as §1
Clostridium hathewayi = assay: Antimicrobial activity against Clostridium hathewayi under anaerobic conditions after 44 hrs by CLSI-M11-47 protocol based agar dilution method; details: Hungatella hathewayi; in short: as §1
Actinomyces israelii = assay: Antimicrobial activity against Actinomyces israelii under anaerobic conditions after 44 hrs by CLSI-M11-47 protocol based agar dilution method; in short: as §1
Prevotella disiens = assay: Antimicrobial activity against Prevotella disiens under anaerobic conditions after 44 hrs by CLSI-M11-47 protocol based agar dilution method; in short: as §2
Bacteroides caccae = assay: Antimicrobial activity against Bacteroides caccae under anaerobic conditions after 44 hrs by CLSI-M11-47 protocol based agar dilution method; in short: as §1
[6] = test system: Peptoniphilus asaccharolyticus; assay: Antimicrobial activity against Peptoniphilus asaccharolyticus under anaerobic conditions after 44 hrs by CLSI-M11-47 protocol based agar dilution method; in short: as §2

SMILES: CO/N=C(\C(=O)N[C@@H]1C(=O)N2C(C(=O)O)=C(CSc3nc(=O)c(O)nn3C)CS[C@H]12)c1csc(N)n1 [CEFTRIAXONE]
- MIC50 (Anaerococcus octavius): 0.25 µg/mL (≈ 0.451 µM)
- MIC90 (Anaerococcus octavius): 16 µg/mL (≈ 28.9 µM)
- MIC50 (Fusobacterium mortiferum): > 64 µg/mL
- MIC90 (Fusobacterium mortiferum): > 64 µg/mL
- MIC50 (Prevotella oris): 1 µg/mL (≈ 1.8 µM)
- MIC90 (Prevotella oris): 8 µg/mL (≈ 14.4 µM)
- MIC50 (Bacteroides fragilis): > 64 µg/mL
- MIC90 (Bacteroides fragilis): > 64 µg/mL
- MIC50 (Parabacteroides merdae): > 64 µg/mL
- MIC90 (Parabacteroides merdae): > 64 µg/mL
- MIC50 (Eggerthella lenta): > 64 µg/mL
- MIC90 (Eggerthella lenta): > 64 µg/mL
- MIC50 (Cutibacterium acnes): 0.015 µg/mL (≈ 0.027 µM)
- MIC90 (Cutibacterium acnes): 0.06 µg/mL (≈ 0.108 µM)
- MIC50 [1]: 2 µg/mL (≈ 3.61 µM)
- MIC90 [1]: 8 µg/mL (≈ 14.4 µM)
- MIC50 (Propionibacterium avidum): 0.25 µg/mL (≈ 0.451 µM)
- MIC90 (Propionibacterium avidum): 0.5 µg/mL (≈ 0.902 µM)
- MIC50 (Clostridium subterminale): 2 µg/mL (≈ 3.61 µM)
- MIC90 (Clostridium subterminale): 64 µg/mL (≈ 115 µM)
- MIC50 [2]: 2 µg/mL (≈ 3.61 µM)
- MIC90 [2]: 8 µg/mL (≈ 14.4 µM)
- MIC50 (Lacrimispora sphenoides): 2 µg/mL (≈ 3.61 µM)
- MIC90 (Lacrimispora sphenoides): 64 µg/mL (≈ 115 µM)
- MIC50 (Eubacterium limosum): 0.5 µg/mL (≈ 0.902 µM)
- MIC90 (Eubacterium limosum): 2 µg/mL (≈ 3.61 µM)
- MIC50 (Phocaeicola vulgatus): > 64 µg/mL
- MIC90 (Phocaeicola vulgatus): > 64 µg/mL
- MIC50 (Clostridium butyricum): 2 µg/mL (≈ 3.61 µM)
- MIC90 (Clostridium butyricum): 64 µg/mL (≈ 115 µM)
- MIC50 (Veillonella): 4 µg/mL (≈ 7.21 µM)
- MIC90 (Veillonella): 8 µg/mL (≈ 14.4 µM)
- MIC50 (Lacticaseibacillus casei): 32 µg/mL (≈ 57.7 µM)
- MIC90 (Lacticaseibacillus casei): 64 µg/mL (≈ 115 µM)
- MIC50 (Fusobacterium varium): 1 µg/mL (≈ 1.8 µM)
- MIC90 (Fusobacterium varium): 8 µg/mL (≈ 14.4 µM)
- MIC50 [3]: 4 µg/mL (≈ 7.21 µM)
- MIC90 [3]: 32 µg/mL (≈ 57.7 µM)
- MIC50 (Clostridium glycolicum): 2 µg/mL (≈ 3.61 µM)
- MIC90 (Clostridium glycolicum): 64 µg/mL (≈ 115 µM)
- MIC50 [4]: 2 µg/mL (≈ 3.61 µM)
- MIC90 [4]: 64 µg/mL (≈ 115 µM)
- MIC50 (Bacteroides ovatus): > 64 µg/mL
- MIC90 (Bacteroides ovatus): > 64 µg/mL
- MIC50 (Clostridioides difficile): 2 µg/mL (≈ 3.61 µM)
- MIC90 (Clostridioides difficile): 64 µg/mL (≈ 115 µM)
- MIC50 (Prevotella buccae): 0.25 µg/mL (≈ 0.451 µM)
- MIC90 (Prevotella buccae): 64 µg/mL (≈ 115 µM)
- MIC50 (Eubacterium contortum): 0.5 µg/mL (≈ 0.902 µM)
- MIC90 (Eubacterium contortum): 2 µg/mL (≈ 3.61 µM)
- MIC50 (Peptoniphilus harei): 0.25 µg/mL (≈ 0.451 µM)
- MIC90 (Peptoniphilus harei): 16 µg/mL (≈ 28.9 µM)
- MIC50 [5]: 2 µg/mL (≈ 3.61 µM)
- MIC90 [5]: 64 µg/mL (≈ 115 µM)
- MIC50 (Clostridium hathewayi): 4 µg/mL (≈ 7.21 µM)
- MIC90 (Clostridium hathewayi): 32 µg/mL (≈ 57.7 µM)
- MIC50 (Actinomyces israelii): 0.125 µg/mL (≈ 0.225 µM)
- MIC90 (Actinomyces israelii): 0.5 µg/mL (≈ 0.902 µM)
- MIC50 (Prevotella disiens): 1 µg/mL (≈ 1.8 µM)
- MIC90 (Prevotella disiens): 8 µg/mL (≈ 14.4 µM)
- MIC50 (Bacteroides caccae): > 64 µg/mL
- MIC90 (Bacteroides caccae): > 64 µg/mL
- MIC50 [6]: 0.125 µg/mL (≈ 0.225 µM)
- MIC90 [6]: 0.25 µg/mL (≈ 0.451 µM)
